Screens from PubChem BioAssay.
TRPC4 act – opens the mouse TRPC4 cation channel; HEK293 TRPC4beta/mu-opioid, Fluo4 calcium fluorescence; hits give high values; 310,000 tested, 0.49% active; AID 2237; Q9QUQ5; B-score at 10 µM;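 active means B-score above 5 SD of library B-scores, and initial fluorescence ratio not above library mean plus 5 SD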;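 further: positive B-score marks a calcium rise read as TRPC4 activation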
Target sequence (Q9QUQ5 whole entry, looked up): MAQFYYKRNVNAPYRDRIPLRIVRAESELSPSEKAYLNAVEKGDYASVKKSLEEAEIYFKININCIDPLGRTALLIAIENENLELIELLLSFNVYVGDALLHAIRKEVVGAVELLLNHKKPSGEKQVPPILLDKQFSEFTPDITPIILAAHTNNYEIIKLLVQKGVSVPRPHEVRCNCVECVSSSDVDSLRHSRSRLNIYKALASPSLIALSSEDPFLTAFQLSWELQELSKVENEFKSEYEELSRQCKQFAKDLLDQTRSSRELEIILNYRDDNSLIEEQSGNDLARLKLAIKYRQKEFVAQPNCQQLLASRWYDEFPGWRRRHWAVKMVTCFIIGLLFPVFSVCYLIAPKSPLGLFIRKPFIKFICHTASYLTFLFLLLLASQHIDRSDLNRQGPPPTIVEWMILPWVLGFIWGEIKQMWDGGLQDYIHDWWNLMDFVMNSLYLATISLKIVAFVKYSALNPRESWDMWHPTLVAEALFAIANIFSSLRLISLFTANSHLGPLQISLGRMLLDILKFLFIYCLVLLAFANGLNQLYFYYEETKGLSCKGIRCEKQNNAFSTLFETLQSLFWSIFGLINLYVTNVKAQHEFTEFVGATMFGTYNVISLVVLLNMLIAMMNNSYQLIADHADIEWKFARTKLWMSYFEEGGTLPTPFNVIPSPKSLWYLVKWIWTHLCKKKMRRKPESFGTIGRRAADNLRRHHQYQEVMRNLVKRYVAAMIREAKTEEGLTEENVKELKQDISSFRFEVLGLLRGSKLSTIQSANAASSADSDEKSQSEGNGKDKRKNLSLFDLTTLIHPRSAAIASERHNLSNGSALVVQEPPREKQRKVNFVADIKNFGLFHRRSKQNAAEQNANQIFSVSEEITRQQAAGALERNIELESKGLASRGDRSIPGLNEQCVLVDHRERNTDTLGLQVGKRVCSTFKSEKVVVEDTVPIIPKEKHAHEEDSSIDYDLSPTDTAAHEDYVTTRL
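System: HEK293 cells stably co-expressing mouse TRPC4beta and mu-opioid receptor; Schedule: Fluo4 dye loading 45 min at room temperature, 110 s recording; Detection: Fluo4 fluorescence, kinetic; Evaluation: B-scored integrated calcium fluorescence ratio; Controls: buffer (low) and maximal DAMGO (high).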
TRPC6 activator – activates the mouse TRPC6 cation channel | HEK293-TRPC6 membrane potential dye fluorescence; hits give high values | Q61143 | B-score at 10 µM | 310,000 tested, 0.13% active;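 active means B-score of the integrated fluorescence ratio above library mean plus 3 SD, and starting fluorescence ratio within library mean plus 5 SD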;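 further: higher score means more depolarization so channel activation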
TRPC4 potent – allosteric potentiators of mouse TRPC4 channel. Q9QUQ5. B-score at 10 µM. 310,000 tested, 0.42% active. HEK293 TRPC4beta/mu-opioid, DAMGO EC20, Fluo-4 Ca2+ flux; hits give high values;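 active means B-score of calcium response area above 5 SD of library B-scores, with initial fluorescence ratio within 5 SD of library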
TRPC4 block – blocks the mouse TRPC4 cation channel; Q9QUQ5; HEK293 TRPC4beta/mu-opioid, DAMGO-evoked Fluo4 calcium flux; hits give low values; B-score at 10 µM; 300,000 tested, 0.39% active; AID 2247;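 active means B-score over 3 SD under the library average, no early fluorescence shift, positive overall ratio signal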
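Assay system – HEK293 line stably carrying TRPC4beta and mu-opioid receptor · Doses – single dose · Detection – Fluo4 calcium-dye fluorescence, kinetic read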
TRPC6 inh – inhibitors of mouse TRPC6 channel; Q61143; AID 2553; B-score at 10 µM; 310,000 tested, 1.1% active; HEK293-TRPC6, membrane potential dye, ACh-evoked depolarization; hits give low values;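 active means B-score under library mean minus 3 SD, initial fluorescence not abnormally high, positive integrated signal ratio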;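 further: B-score derived from integrated fluorescence ratio over the kinetic read; more negative B-score means stronger inhibition of depolarization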
TRPC4 spec 2 – second check of whether TRPC6 inhibitors also affect mouse TRPC4; shares compounds with TRPC6 inh; HEK293 TRPC4/MOR, membrane potential dye fluorescence; channel activated by saturating DAMGO dose; inhibition, % at 10 µM; 920 tested, 42% active; AID 2776;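 active means compounds whose fluorescence signal differed from control wells by over 3 SD, either direction, in both duplicate plates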
TRPC4 spec – selectivity of TRPC6 inhibitors: effect on mouse TRPC4. AID 2777. shares compounds with TRPC6 inh. HEK293 TRPC4/mu-opioid, membrane potential fluorescence. activity change, negative = inhibition, % at 10 µM. 920 tested, 61% active;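 active means rise or fall in signal beyond 3 SD of buffer-only wells in both replicate plates, either sign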;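 further: integrated kinetic ratio of fluorescence range over baseline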
HEK293 MPD ctr 2-1 – second check of TRPC6 inhibitor effects in parental HEK293 cells; signal change vs control, % at 10 µM; parental HEK293 membrane potential dye fluorescence; maximal acetylcholine challenge after compound addition; 920 tested, 31% active; AID 2779; shares compounds with TRPC6 inh;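 active means membrane potential signal moving either way by over 3 SD of the maximum-effect control, in both duplicate plates, meaning non-specific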
HEK293 MPD ctr-1 – parental HEK293 nonspecific activity of TRPC6 inhibitors; 920 tested, 60% active; membrane potential signal change, % at 10 µM; AID 2780; parental HEK293 membrane potential dye fluorescence; shares compounds with TRPC6 inh;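 active means membrane potential signal shifting up or down by more than 3 SD of buffer-only wells, on both duplicate plates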
HEK293 MPD ctr-2 – parental HEK293 nonspecific activity of TRPC6 modulators. membrane potential signal change, % at 10 µM. 2,400 tested, 51% active. shares compounds with TRPC6 inh. membrane potential dye fluorescence;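 active means membrane potential signal moves up or down beyond 5 SD from buffer-only wells, on both duplicate plates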
HEK293 MPD ctr 2-2 – parental HEK293 nonspecific activity of TRPC6 modulators, second screen | 2,400 tested, 14% active | membrane potential dye fluorescence; after compound, maximal acetylcholine stimulation | shares compounds with TRPC6 inh | AID 488926 | inhibition, % at 10 µM;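 active means membrane potential signal drops by more than 5 SD from the mean control signal, in both duplicate plates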
TRPC4/MOR mod – selectivity of TRPC6 modulators against mouse TRPC4 | shares compounds with TRPC6 inh | HEK293 TRPC4/mu-opioid, membrane potential fluorescence | percent change from control (negative = decrease, positive = increase), % at 10 µM | 2,400 tested, 69% active | AID 488927;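 active means membrane potential signal moved up or down beyond 5 SD of buffer control wells, in both duplicate plates, actives on both sides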
TRPC4/MOR inh 2 – second check of whether TRPC6 modulators also affect mouse TRPC4; shares compounds with TRPC6 inh; HEK293 TRPC4/mu-opioid, membrane potential dye fluorescence; stimulated with maximal-effect DAMGO; inhibition, % at 10 µM; 2,400 tested, 55% active; AID 488928;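 active means drop in membrane potential signal beyond 5 SD of the control wells in both duplicate plates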;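 further: TRPC4 counter screen for TRPC6 hits run under conditions tuned for TRPC6 not TRPC4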
TRPC6 block conf – mouse TRPC6 inhibitor confirmation; HEK293-TRPC6, membrane potential dye, ACh-evoked depolarization; shares compounds with TRPC6 inh; 3,300 tested, 43% active; inhibition, % at 10 µM;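 active means fluorescence ratio falls more than 5 SD below the full-stimulation control mean, in both duplicate runs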;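 further: integrated fluorescence ratio of peak minus minimum over baseline after agonist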
TRPC6 act conf – mouse TRPC6 activator confirmation | shares compounds with TRPC6 inh | HEK293-TRPC6 membrane potential dye fluorescence, FDSS | activation, % at 10 µM | 2,800 tested, 11% active;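 active means ratio signal rise beyond 5 SD above unstimulated control wells' mean, seen in both duplicate runs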
Each line names hits and unclear results; the compound was inactive in the other large screens (follow-up assays come after a bar, where shown). Compounds with a hit are over-represented: about 2.3% of the library has one in this group of screens.

Cc1ccc2c(c1)c1c3n2CCN=C3CCC1	TRPC6 inh -5 | HEK293 MPD ctr-2 -171% | HEK293 MPD ctr 2-2 inactive | TRPC4/MOR mod -28% | TRPC4/MOR inh 2 49% | TRPC6 block conf inactive | TRPC6 act conf inactive
CN(CC#CC(O)(c1ccccc1)c1ccccc1)C(C)(C)C	TRPC6 inh -8.9 | TRPC4 spec 2 inactive | TRPC4 spec 6.1% | HEK293 MPD ctr 2-1 -16.0% | HEK293 MPD ctr-1 8.8% | TRPC6 block conf 73.5%
CCOc1ccc(CNc2ccc3c(c2)ncn3C(C)(C)C)cc1	TRPC6 inh -8.5 | TRPC4 spec 2 inactive | TRPC4 spec inactive | HEK293 MPD ctr 2-1 inactive | HEK293 MPD ctr-1 inactive | TRPC6 block conf 66% | TRPC6 act conf inactive
c1ccc2c(c1)CCc1ccccc1C2=C1CCNCC1	TRPC6 inh -7.2 | TRPC4 spec 2 60% | TRPC4 spec 3.8% | HEK293 MPD ctr 2-1 inactive | HEK293 MPD ctr-1 2.8% | TRPC6 block conf inactive | TRPC6 act conf inactive
Cc1ccc(O)c(CNCCNCc2cc(C)ccc2O)c1	TRPC6 inh -6.38 | HEK293 MPD ctr-2 161.0% | HEK293 MPD ctr 2-2 inactive | TRPC4/MOR mod 16.5% | TRPC4/MOR inh 2 82.0% | TRPC6 block conf 44.0%
COc1ccccc1C(=O)NC(=O)CSc1nnc(C)s1	none
COC(=O)c1ccc(Nc2cc(C)nc3ccc(C)cc23)cc1	TRPC6 inh -7.2 | TRPC4 spec 2 inactive | TRPC4 spec -22% | HEK293 MPD ctr 2-1 inactive | HEK293 MPD ctr-1 -299% | TRPC6 block conf inactive | TRPC6 act conf inactive
COc1cc(-c2noc(CCCC(=O)NCc3ccccc3)n2)cc(OC)c1OC	none
CCn1c(SCC(N)=O)nc2sc3c(c2c1=O)CCN(C)C3	TRPC6 inh -6 | HEK293 MPD ctr-2 -203% | HEK293 MPD ctr 2-2 inactive | TRPC4/MOR mod -36% | TRPC4/MOR inh 2 36% | TRPC6 block conf 44% | TRPC6 act conf inactive
Cc1cc(C)cc(OCc2nnc(SCC(=O)OC(C)C)o2)c1	none
COc1cccc(Cl)c1NC(=O)N1CCN(c2cc(C)nc3ccccc23)CC1	TRPC6 inh -9.7 | HEK293 MPD ctr-2 -146% | HEK293 MPD ctr 2-2 inactive | TRPC4/MOR mod -38% | TRPC4/MOR inh 2 74% | TRPC6 block conf 48% | TRPC6 act conf inactive
N#CCn1c(CCl)nc2ccccc2c1=O	none
CCCN1C(=S)SC(C)(C)C1/[N+]([O-])=C/c1cccnc1 (stereo unspecified)	none
O=C1NC(Cc2c[nH]c3ccccc23)C(=O)N1Cc1ccc(CN2C(=O)NC(Cc3c[nH]c4ccccc34)C2=O)cc1 (stereo unspecified)	TRPC6 inh -5.33 | HEK293 MPD ctr-2 inactive | HEK293 MPD ctr 2-2 inactive | TRPC4/MOR mod inactive | TRPC4/MOR inh 2 inactive | TRPC6 block conf inactive | TRPC6 act conf inactive
Cc1nc2cc(CO)ccc2n1C	none
Cc1cnc(NC(=O)Cc2ccc(C)c(C)c2)s1	none
CC1=C(C#N)C(NC(=O)c2cccc(Cl)c2)(C(F)(F)F)C(=O)N1 (stereo unspecified)	none
CN(CCOC(=O)C1c2ccccc2Oc2ccccc21)C(C)(C)C	TRPC6 inh -10 | TRPC4 spec 2 inactive | TRPC4 spec 15% | HEK293 MPD ctr 2-1 24% | HEK293 MPD ctr-1 11% | TRPC6 block conf 68%
Cc1ccc(SCC(=O)NNC(=O)c2ccccc2)cc1C	none
CSCCC(NC(=O)COc1ccccc1)C(=O)NCC1COc2ccccc2O1 (stereo unspecified)	none
CCN(CC)CCN(C(=O)C1=COCCO1)c1nc2cc3c(cc2s1)OCO3	TRPC6 inh -6.8 | TRPC4 spec 2 52% | TRPC4 spec -22% | HEK293 MPD ctr 2-1 inactive | HEK293 MPD ctr-1 -184% | TRPC6 block conf inactive | TRPC6 act conf inactive
COc1cccc(-n2nnnc2SCC(=O)Nc2ccc(OC)cc2OC)c1	none
CN(C)c1cc[n+](Cc2c(Cl)cccc2Cl)cc1	none
O=C(OCC#CCSc1nc2ccccc2o1)c1ccco1	none
CCN(CC)CCOC(=O)C1(c2ccccc2)CCCC1	TRPC6 inh -9.16 | TRPC4 spec 2 inactive | TRPC4 spec 16.5% | HEK293 MPD ctr 2-1 -2.5% | HEK293 MPD ctr-1 15.2% | TRPC6 block conf 74.3%
Nc1nc(N2CCCCC2)nc2ccccc12	TRPC4 block -8, TRPC6 inh -11 | HEK293 MPD ctr-2 -212% | HEK293 MPD ctr 2-2 inactive | TRPC4/MOR mod -42% | TRPC4/MOR inh 2 92% | TRPC6 block conf 70% | TRPC6 act conf inactive
COc1ccc(CCN(C(=O)C(F)(F)F)C(C(=O)NC2CCCCC2)c2ccc(C)s2)cc1OC (stereo unspecified)	none
NCCCC(=O)N1c2ccccc2Sc2ccc(Cl)cc21	TRPC6 inh -5.3 | HEK293 MPD ctr-2 inactive | HEK293 MPD ctr 2-2 inactive | TRPC4/MOR mod inactive | TRPC4/MOR inh 2 54% | TRPC6 block conf 64% | TRPC6 act conf inactive
